Source: PubChem
This is a sample that favours compounds with a hit; in the whole collection about 4.5% have one here.
CHOP UPR activ: activators of apoptotic CHOP UPR arm, primary screen, cell-based, CHO-CHOP luciferase reporter, luminescence, uHTS. UPR activation; percent of tunicamycin response over DMSO baseline. activation, % at 10 µM. 330,000 compounds, 0.34% hits. AID 449763, 2010;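 active = at 10 µM dose, activation of 40% or more, normalized to positive control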;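 also: 100% = tunicamycin at 10 µg/mL and 0% = DMSO alone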
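Material: CHO-CHOP cells, stable luciferase reporter of PERK-eIF2a-CHOP signalling; quantity: 500 reporter cells seeded per well; buffer or medium: F12 medium containing 10% fetal bovine serum; compound: one dose, 10 µM in 0.5% DMSO; incubation: 6 h compound treatment, 37 °C; measured by: Steady-Glo luciferase luminescence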
p97 ATPase inh: inhibitors of human p97 ATPase, primary screen, biochemical. AID 1481, 2009. 220,000 compounds, 0.42% hits. recombinant p97 ATPase, Kinase-Glo ATP luminescence, 3 h. Transitional endoplasmic reticulum ATPase (Homo sapiens), P55072. inhibition, % at 8 µM; in the data active = inhibition above about 15%;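 also: 0% = DMSO vehicle and 100% = wells lacking enzyme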
Target sequence (P55072 whole entry, looked up): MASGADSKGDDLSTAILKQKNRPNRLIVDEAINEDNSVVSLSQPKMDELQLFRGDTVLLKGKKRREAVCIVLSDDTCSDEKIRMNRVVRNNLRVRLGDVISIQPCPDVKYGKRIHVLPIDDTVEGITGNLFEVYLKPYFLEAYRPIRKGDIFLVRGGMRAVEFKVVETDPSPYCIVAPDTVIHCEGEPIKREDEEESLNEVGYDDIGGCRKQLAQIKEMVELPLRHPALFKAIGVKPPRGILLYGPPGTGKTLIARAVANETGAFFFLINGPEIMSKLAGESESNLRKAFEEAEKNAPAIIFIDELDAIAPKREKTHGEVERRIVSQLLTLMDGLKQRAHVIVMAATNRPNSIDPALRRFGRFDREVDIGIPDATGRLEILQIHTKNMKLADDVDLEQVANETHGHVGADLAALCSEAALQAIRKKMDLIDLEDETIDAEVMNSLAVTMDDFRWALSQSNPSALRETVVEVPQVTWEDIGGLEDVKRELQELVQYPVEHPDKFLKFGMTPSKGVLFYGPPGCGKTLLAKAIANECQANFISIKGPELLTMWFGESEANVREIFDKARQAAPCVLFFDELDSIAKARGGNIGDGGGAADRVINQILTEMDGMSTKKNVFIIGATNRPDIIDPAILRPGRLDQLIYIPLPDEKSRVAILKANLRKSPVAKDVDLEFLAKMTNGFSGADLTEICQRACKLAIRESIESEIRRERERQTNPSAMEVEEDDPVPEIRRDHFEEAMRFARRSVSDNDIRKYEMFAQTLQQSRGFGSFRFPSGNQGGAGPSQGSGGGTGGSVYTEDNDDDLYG
NS3 helicase inh: inhibitors of HCV NS3 helicase, primary screen, biochemical, Cy5 molecular beacon fluorescence; NS3 helicase DNA unwinding; AID 1800, 2009; Hepatitis C virus NS3 helicase; inhibition, % at 10.9 µM; 290,000 compounds, 0.56% hits;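 active = inhibition above the mean of all tested compounds plus 3 SD, set per campaign, cut at about 35% in these data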;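 also: 0% = DMSO wells and 100% = thioflavine S control wells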
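Assay system – hepatitis C virus NS3 helicase domain fragment enzyme · Buffer or medium – MOPS pH 6.5, MgCl2, DTT, Tween20, BSA · Reagent – Cy5/quencher beacon DNA duplex and ATP to start · Compound – single 10.9 µM dose · Timing – 1 h at 25 °C · Technique – Cy5 beacon fluorescence read at start and 1 h · Measure – % inhibition of unwinding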
CHOP inh: inhibitors of CHOP promoter induction, primary screen, cell-based, unfolded protein response, luciferase reporter. CHO-K1 CHOP-promoter luciferase, tunicamycin-induced, 15-18 h. inhibition, % at 10 µM. 220,000 compounds, 3.8% hits;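 active = compounds that reduced the stress-induced luciferase reporter signal by more than about 70% of percent inhibition, limit read from the data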;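 also: 0% = tunicamycin plus vehicle and 100% = wells without tunicamycin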
M18AAP inhibitor: PfM18AAP inhibitors, malaria aminopeptidase, primary screen, biochemical, QFRET, recombinant enzyme; M18 aspartyl aminopeptidase (Plasmodium falciparum 3D7); inhibition, % at 7.35 µM; 290,000 compounds, 1.2% hits; AID 1822, 2009; H-Glu-NHMec fluorogenic cleavage;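 active = inhibition above the campaign mean inhibition over all tested compounds plus 3 SD, cut at about 28% in these data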;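 also: 0% = plate median of test compound wells and 100% = 2 mM ZnCl2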
XBP1 UPR activ: activators of adaptive XBP1 UPR arm, primary screen, cell-based, CHO-XBP1 luciferase reporter, luminescence, uHTS | 330,000 compounds, 0.33% hits | AID 463104, 2010 | IRE1-XBP1 UPR activation; percent of tunicamycin response, DMSO as zero | activation, % at 20 µM;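 active = versus positive control, 20 µM dose yields 30% or more activation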;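 also: 100% = tunicamycin at 10 µg/mL and 0% = DMSO only wells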
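Material – CHO cell line with stable XBP1 luciferase reporter · Buffer or medium – F12 plus 10% FBS · Compound – single point, 20 µM final compound, 1% DMSO · Schedule – 16-18 h cell attachment at 37 °C, then 6 h compound exposure · Signal – Steady-Glo luminescence read · Benchmarks – high control tunicamycin 10 µg/mL final, low control DMSO vehicle only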
An asterisk follows results filed as active; / = not tested or not shown.

SMILES	CHOP UPR activ	p97 ATPase inh	NS3 helicase inh	CHOP inh	M18AAP inhibitor	XBP1 UPR activ
N#C/C(=C\c1cccc([N+](=O)[O-])c1)C(=O)NCc1ccc(Cl)cc1	/	7	-26	92*	3	/
Cc1ccc2nc(/N=C(\N)NC(=O)N3c4ccccc4Sc4ccccc43)nc(C)c2c1	3	3	-4	31	-1	-1
Cc1cc(C)n(C(=O)CCCn2cc([N+](=O)[O-])cn2)n1	1	1	7	7	5	1
O=C1[C@@H]2Cc3c([nH]c4ccccc34)[C@@H](c3ccccc3)N2C(=O)[C@@H]2Cc3c([nH]c4ccccc34)[C@@H](c3ccccc3)N12	/	7	3	106*	2	/
Cc1ccc2cccc(NC3OC(=O)c4ccccc43)c2n1 (stereo unspecified)	3	3	29	1	28*	-1
CCC(C(=O)OCC(=O)Nc1cccc(C(C)=O)c1)c1ccccc1 (stereo unspecified)	-3	0	-2	26	-1	0
Cc1[nH]c(C)c(S(=O)(=O)NCC(C)c2ccccc2)c1C(=O)N1CCCCC1 (stereo unspecified)	-1	/	10	/	2	3
COC(=O)c1c(NC(C)=O)csc1C	1	5	3	-7	-8	-1
COc1ccc(-c2cc(C)no2)cc1S(=O)(=O)N1CCCN(Cc2ccccc2Cl)C1	-1	/	-17	/	-5	-3
COc1cnn(C(C)(C)C)c(=O)c1Cl	3	0	6	21	0	0
CCn1c(=O)c(C(=O)Nc2ccccn2)c(O)c2ccccc21	0	11	5	81*	-12	0
O=C(CCCSc1nc2ccccc2c(=O)[nH]1)c1ccc(F)cc1	1	3	-11	79*	2	-3
O=C(CCCn1c(=O)c2ccccc2n(CC(=O)NCc2ccco2)c1=O)NCc1ccco1	-1	6	-2	73*	-1	0
Cc1nn(Cc2c(F)c(F)c(F)c(F)c2F)c(C)c1NC(=O)c1ccc(COc2ccc(Cl)cc2Cl)o1	4	-3	-40	70*	-6	1
COc1ccc(CN2CCN(C3CCC3)CC2CCO)cc1C (stereo unspecified)	0	/	7	/	-6	-3
O=c1cc(-c2ccccc2)nc(SCCOc2ccccc2Cl)[nH]1	-2	-3	1	74*	3	-5
Cc1nnc(NC(=O)CSc2nc3c(c(=O)n2CCc2ccccc2)SC(C)C3)s1 (stereo unspecified)	-1	4	-8	93*	-7	8
Cc1ccc(-n2nc(C)c(=O)c(-c3ccccc3)c2NC(=O)c2cccs2)cc1	0	4	11	-7	-3	-1
CC(=O)COC(=O)c1ccc2noc(-c3ccccc3)c2c1	4	/	19	/	30*	1
O=C1CC(SCc2nc3ccccc3[nH]2)C(=O)N1c1cccc(Cl)c1 (stereo unspecified)	6	-2	17	22	-15	-1
Oc1ccc(Cl)cc1C1=NNC(c2cc(Br)cc3c2OCOC3)C1 (stereo unspecified)	0	6	4	79*	4	3
CCC(C)NC(=O)CNC(=O)c1nn(-c2ccc(OC)cc2OC)c(=O)c2ccccc12 (stereo unspecified)	-1	/	13	/	-8	-1
COC(=O)N/N=C/c1cc(Cl)cc(Cl)c1OCc1ccccc1	3	-1	-5	74*	-6	-2
CC1CCCN(CC(=O)Nc2cc(S(=O)(=O)N3CCOCC3)ccc2N2CCCC2)C1 (stereo unspecified)	-2	/	/	/	/	-2
CC(=O)Nc1sc(N/N=C\c2cccc(Cl)c2)nc1-c1cccs1	3	9	0	96*	14	0
SMILES	CHOP UPR activ	p97 ATPase inh	NS3 helicase inh	CHOP inh	M18AAP inhibitor	XBP1 UPR activ
COc1ccc(/C=C/C(=O)c2ccc(O)cc2)cc1COc1ccc(F)cc1	3	6	-19	85*	2	0
COc1ccccc1C(=O)NNC(=S)NC(=O)c1sc2ccccc2c1Cl	13	7	18	80*	8	26
Cc1ccc(-n2nc(C)c3c2OC(N)=C(C#N)C3c2ccncc2)cc1 (stereo unspecified)	16	-1	23	1	3	0
Cc1cc(C)n(-c2ccc(C(=O)NCC(c3ccco3)N3CCCC3)cc2)n1 (stereo unspecified)	0	/	/	/	/	-4
Cc1nc(NC(=O)CCc2ccccc2)ccc1Br	4	1	1	80*	6	2
COC(=O)[C@]1(C)N[C@H](CN(C)C(=O)c2ccc(F)cc2)[C@@H]2C(=O)N(Cc3ccccc3)C(=O)[C@@H]21	0	/	/	/	/	-1
CCn1c(SCC(=O)Nc2nncs2)nnc1-c1ccco1	-2	/	4	/	21	-2
Nc1cc(N)nc(SCC(=O)NCc2ccc3c(c2)OCO3)n1	2	/	/	/	/	0
O=C(CN(CC1CCCO1)C(=O)CNS(=O)(=O)c1ccc(F)cc1)NC1CCCC1 (stereo unspecified)	0	/	-2	/	-2	1
Cc1cc(NC(=O)CN2C(=O)NC3(CCCCCC3)C2=O)no1	-1	0	17	11	-4	-3
Cc1cc2occ(CC(=O)NCc3cccs3)c2cc1C(C)C	0	2	-3	24	0	-2
CC[C@@H]1C=C(C(=O)O)[C@H](c2ccc(OC)c(OC)c2)N1S(=O)(=O)c1ccc(C)cc1	1	/	/	/	/	-3
CCCCN(Cc1ccccc1)S(=O)(=O)c1cc(Br)cc2c1N(C(C)=O)C(C)C2 (stereo unspecified)	0	-4	-5	84*	5	-2
Cc1cccc(C(=O)NC(=S)Nc2cccc3nc(C)ccc23)c1	0	/	-1	/	11	-3
CCCCn1c(N)c(N(CCOC)C(=O)C2CC(=O)N(c3ccc(CC)cc3)C2)c(=O)[nH]c1=O (stereo unspecified)	3	/	/	/	/	-1
O=C1CS/C(=N/N=C2CCCC2)N1	1	4	-17	6	2	-3
CS(=O)(=O)N1CCc2cc(C(=O)N3CCN(c4ccccc4F)CC3)ccc21	1	/	2	/	3	-6
CC(=O)Nc1ccc(N(C(=O)Cn2nnc3ccccc32)C(C(=O)NC2CCCC2)c2ccc(O)c(O)c2)cc1 (stereo unspecified)	-1	4	8	15	65*	-2
CN(CC(=O)Nc1cccc(F)c1)C(=O)c1ccc(N2CCCCC2)c([N+](=O)[O-])c1	2	/	/	/	/	-1
